Experimental findings from ChEMBL document CHEMBL1141216, “Mono- or diphenylpyridazines connected to N-(2,4-difluorophenyl)-N'-heptylurea as acyl-CoA:cholesterol acyltransferase inhibitors” (J Med Chem, 2005) are described below.

Experiment [1] has as its target T1, Sterol O-acyltransferase 1 (Rattus norvegicus) (UniProt O70536).
T1 sequence (whole entry): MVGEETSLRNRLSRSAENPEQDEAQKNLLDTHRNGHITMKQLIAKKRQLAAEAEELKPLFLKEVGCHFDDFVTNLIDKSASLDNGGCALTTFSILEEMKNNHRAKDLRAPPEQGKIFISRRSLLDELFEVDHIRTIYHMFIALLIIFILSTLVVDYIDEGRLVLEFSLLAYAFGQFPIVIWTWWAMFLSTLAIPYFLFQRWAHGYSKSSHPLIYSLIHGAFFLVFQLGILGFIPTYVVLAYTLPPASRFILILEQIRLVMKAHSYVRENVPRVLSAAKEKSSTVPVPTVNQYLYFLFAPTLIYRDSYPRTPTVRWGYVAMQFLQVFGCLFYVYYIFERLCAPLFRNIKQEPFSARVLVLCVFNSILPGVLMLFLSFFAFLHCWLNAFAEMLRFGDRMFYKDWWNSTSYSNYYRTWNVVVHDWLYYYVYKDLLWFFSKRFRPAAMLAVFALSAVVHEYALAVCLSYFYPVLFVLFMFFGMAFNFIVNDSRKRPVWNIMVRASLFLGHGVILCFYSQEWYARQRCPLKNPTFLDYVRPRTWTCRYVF
Description: Inhibition of ACAT expressed in rat liver microsomes at 50 ug/ml. As to conditions: Microsome. An outline of the steps:
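Rat liver microsomes were the enzyme source, assayed by a previously described method. Compounds were tested at 50 μg/mL, and the readout was % ACAT inhibition. Values are means of three experiments differing by less than 10%. GERI-BP001M served as reference.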
On the technique in general: Liver microsomes are a subcellular fraction often used to study metabolism.

In experiment [2] the target is T2, Sterol O-acyltransferase 1 (Rattus norvegicus, UniProt O70536).
T2 sequence (O70536 whole entry): T1 sequence (whole entry)
Description: Inhibition of ACAT expressed in rat liver microsomes. Further details: species or system Microsome.

Experiment [3] has as its target T3, Sterol O-acyltransferase 2 (Homo sapiens, UniProt O75908).
T3 sequence (O75908 whole entry): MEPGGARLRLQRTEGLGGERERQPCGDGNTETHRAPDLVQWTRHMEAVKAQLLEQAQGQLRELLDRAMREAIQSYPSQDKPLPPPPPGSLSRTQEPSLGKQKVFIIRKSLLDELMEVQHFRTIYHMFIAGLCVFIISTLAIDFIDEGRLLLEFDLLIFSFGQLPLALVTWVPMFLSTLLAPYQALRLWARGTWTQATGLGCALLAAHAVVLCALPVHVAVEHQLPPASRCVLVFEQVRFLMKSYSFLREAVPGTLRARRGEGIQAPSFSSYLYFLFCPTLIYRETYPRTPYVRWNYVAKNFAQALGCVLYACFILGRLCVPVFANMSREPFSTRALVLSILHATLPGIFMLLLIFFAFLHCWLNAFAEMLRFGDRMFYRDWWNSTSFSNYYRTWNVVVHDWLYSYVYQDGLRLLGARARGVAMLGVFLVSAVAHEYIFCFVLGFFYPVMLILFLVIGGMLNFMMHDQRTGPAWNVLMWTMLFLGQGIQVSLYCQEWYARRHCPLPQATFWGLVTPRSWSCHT
Kind of experiment: Inhibition of human ACAT2 expressed in Hi5 cells. Further details: species or system BTI-TN-5B1-4. Put shortly: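 Human ACAT-2 was expressed by baculovirus in Hi5 insect cells, and microsomal fractions of these cells were the enzyme source. Activity was measured by the Brecher and Chan method with slight modification.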

Experiment [4] deals with T4, Sterol O-acyltransferase 1 (Homo sapiens, UniProt P35610).
T4 sequence (P35610 whole entry): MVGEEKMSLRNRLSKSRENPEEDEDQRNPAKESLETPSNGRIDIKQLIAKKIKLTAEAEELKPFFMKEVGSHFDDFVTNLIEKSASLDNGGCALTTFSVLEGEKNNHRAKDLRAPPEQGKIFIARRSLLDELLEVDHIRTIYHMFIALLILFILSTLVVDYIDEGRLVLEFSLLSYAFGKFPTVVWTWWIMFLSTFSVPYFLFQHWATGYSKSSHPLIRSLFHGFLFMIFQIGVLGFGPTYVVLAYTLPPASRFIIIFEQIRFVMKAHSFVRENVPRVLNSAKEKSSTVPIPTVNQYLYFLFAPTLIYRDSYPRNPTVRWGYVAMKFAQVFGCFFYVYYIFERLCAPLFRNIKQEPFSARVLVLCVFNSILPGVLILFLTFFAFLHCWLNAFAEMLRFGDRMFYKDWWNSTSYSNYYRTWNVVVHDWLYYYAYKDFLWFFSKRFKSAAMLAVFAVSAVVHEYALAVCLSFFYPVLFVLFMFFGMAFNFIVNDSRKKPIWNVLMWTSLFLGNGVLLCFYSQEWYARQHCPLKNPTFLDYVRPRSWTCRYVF
Kind of experiment: Inhibition of human ACAT1 expressed in Hi5 cells. More on the design: species or system BTI-TN-5B1-4.

The inhibition is the percentage by which the read-out fell short of the control. A high value points to a response far below the control. `CCCCCCCN(CCCCCSc1cc(-c2ccccc2)cnn1)C(=O)Nc1ccc(F)cc1F` came in with an inhibition in experiment [1] of 75%.
In turn, `CCCCCCCN(CCCCC[S+]([O-])c1cc(-c2ccccc2)cnn1)C(=O)Nc1ccc(F)cc1F` (centres undefined) yielded an inhibition in experiment [1] of 62%.
For orientation: IC50 means the concentration that inhibits the measured activity by half. In experiment [1], `CCCCCCCN(CCCCCNc1cc(-c2ccccc2)c(-c2ccccc2)nn1)C(=O)Nc1ccc(F)cc1F` displayed an inhibition of 87%. Moreover, the IC50 worked out at 2.32 µM in experiment [2] and 1.74 µM in experiment [3].
With `CCCCCCCN(CCCCCNc1cc(-c2ccccc2)cnn1)C(=O)Nc1ccc(F)cc1F`, the inhibition in experiment [1] amounted to 46%. The IC50 in experiment [2] was 36.4 µM; in experiment [3], 101 µM.
`CCCCCCCN(CCCCC[S+]([O-])c1ccc(-c2ccccc2)nn1)C(=O)Nc1ccc(F)cc1F` (centres undefined) gave an inhibition in experiment [1] of 55%.
In experiment [1], `CCCCCCCN(CCCCCS(=O)(=O)c1cc(-c2ccccc2)cnn1)C(=O)Nc1ccc(F)cc1F` came in with an inhibition of 67%.
Molecule `CCCCCCCN(CCCCCS(=O)(=O)c1ccc(-c2ccccc2)nn1)C(=O)Nc1ccc(F)cc1F` displayed an inhibition in experiment [1] of 43%.
In the case of `CCCCCCCN(CCCCCNc1ccc(-c2ccccc2)nn1)C(=O)Nc1ccc(F)cc1F`, the figures for the half-inhibitory concentration (IC50) in experiment [4], in experiment [2] and in experiment [3] were 5.34 µM, 1.21 µM and 2.07 µM, respectively. This molecule also displayed an inhibition in experiment [1] of 89%.
Consider `CCCCCCCN(CCCCCSc1ccc(-c2ccccc2)nn1)C(=O)Nc1ccc(F)cc1F`, for which the inhibition in experiment [1] was found to be 44%.
`CCCCCCCN(CCCCCS(=O)(=O)c1cc(-c2ccccc2)c(-c2ccccc2)nn1)C(=O)Nc1ccc(F)cc1F`: in experiment [1], the inhibition came to 70%.
Regarding `CCCCCCCN(CCCCC[S+]([O-])c1cc(-c2ccccc2)c(-c2ccccc2)nn1)C(=O)Nc1ccc(F)cc1F` (centres undefined), the inhibition in experiment [1] amounted to 65%.
Regarding `CCCCCCCN(CCCCCSc1cc(-c2ccccc2)c(-c2ccccc2)nn1)C(=O)Nc1ccc(F)cc1F`, the inhibition in experiment [1] turned out to be 75%.
